Laboratory results taken from ChEMBL document CHEMBL5058577, “EUbOPEN Chemogenomics Library 2 (Multiplex)” (2022).

Test system: HEK-293T
Experiment: Multiplex assay against HEK293T
Type: toxicity, cell-based
Settings: human
Outline: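 Tubulin, mitochondrial-mass and membrane-permeability phenotypes are per cents of healthy-nucleus cells. Cells were gated by CellPathfinder machine learning into Hoechst high-intensity objects or normal cells, normal cells into healthy, pyknosed or fragmented nuclei, and pyknosed cells into mitotic or apoptotic. Before that, live cells stained at seeding with Hoechst33342, BioTracker Green Microtubule Cytoskeleton Dye, MitoTracker Red and Annexin V Alexa Fluor 680 were imaged on a CQ1 microscope at 37°C and 5% CO2 after compound addition.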

[1] = 12 h, 1 µM, compound concentration 1 uM, replicate 1
[2] = 12 h, 1 µM, compound concentration 1 uM, replicate 2
[3] = 12 h, 10 µM, compound concentration 10 uM, replicate 1
[4] = 12 h, 10 µM, compound concentration 10 uM, replicate 2
[5] = 24 h, 1 µM, compound concentration 1 uM, replicate 1
[6] = 24 h, 1 µM, compound concentration 1 uM, replicate 2
[7] = 24 h, 10 µM, compound concentration 10 uM, replicate 1
[8] = 24 h, 10 µM, compound concentration 10 uM, replicate 2
[9] = 48 h, 1 µM, compound concentration 1 uM, replicate 1
[10] = 48 h, 1 µM, compound concentration 1 uM, replicate 2
[11] = 48 h, 10 µM, compound concentration 10 uM, replicate 1
[12] = 48 h, 10 µM, compound concentration 10 uM, replicate 2

## NCCc1cn(S(=O)(=O)c2c(Cl)nc3sccn23)c2ccccc12.O=C(O)C(=O)O
[1]
  Population Apoptotic (%): 37%
  Population Fragmented Nuclei (%): 5%
  Population Healthy Nuclei (%): 83%
  Population Hoechst High Intensity Objects (%): 7%
  Population Membrane Permeable-Phenotype (%): 0%
  Population Mitochondria Different-Phenotype (%): 53%
  Population Mitotic Cells (%): 62%
  Population Normal (%): 92%
  Population Pyknosed Nuclei (%): 11%
  Population Tubulin-Different-Phenotype (%): 40%
  Total Cell Count: 446
[2]
  Population Apoptotic (%): 52%
  Population Fragmented Nuclei (%): 8%
  Population Healthy Nuclei (%): 78%
  Population Hoechst High Intensity Objects (%): 8%
  Population Mitochondria Different-Phenotype (%): 66%
  Population Mitotic Cells (%): 47%
  Population Normal (%): 91%
  Population Pyknosed Nuclei (%): 13%
  Population Tubulin-Different-Phenotype (%): 34%
  Total Cell Count: 316
[3]
  Population Apoptotic (%): 63%
  Population Fragmented Nuclei (%): 8%
  Population Healthy Nuclei (%): 49%
  Population Hoechst High Intensity Objects (%): 22%
  Population Membrane Permeable-Phenotype (%): 0%
  Population Mitochondria Different-Phenotype (%): 96%
  Population Mitotic Cells (%): 36%
  Population Normal (%): 77%
  Population Pyknosed Nuclei (%): 42%
  Population Tubulin-Different-Phenotype (%): 88%
  Total Cell Count: 292
[4]
  Population Apoptotic (%): 64%
  Population Healthy Nuclei (%): 67%
  Population Hoechst High Intensity Objects (%): 25%
  Population Mitochondria Different-Phenotype (%): 97%
  Population Mitotic Cells (%): 35%
  Population Normal (%): 74%
  Population Pyknosed Nuclei (%): 23%
  Population Tubulin-Different-Phenotype (%): 82%
  Total Cell Count: 209
[5]
  Population Apoptotic (%): 33%
  Population Fragmented Nuclei (%): 9%
  Population Healthy Nuclei (%): 79%
  Population Hoechst High Intensity Objects (%): 6%
  Population Membrane Permeable-Phenotype (%): 1%
  Population Mitochondria Different-Phenotype (%): 28%
  Population Mitotic Cells (%): 66%
  Population Normal (%): 93%
  Population Pyknosed Nuclei (%): 11%
  Population Tubulin-Different-Phenotype (%): 26%
  Total Cell Count: 585
[6]
  Population Apoptotic (%): 41%
  Population Fragmented Nuclei (%): 12%
  Population Healthy Nuclei (%): 78%
  Population Hoechst High Intensity Objects (%): 4%
  Population Mitochondria Different-Phenotype (%): 46%
  Population Mitotic Cells (%): 58%
  Population Normal (%): 95%
  Population Pyknosed Nuclei (%): 8%
  Population Tubulin-Different-Phenotype (%): 19%
  Total Cell Count: 438
[7]
  Population Apoptotic (%): 74%
  Population Fragmented Nuclei (%): 14%
  Population Healthy Nuclei (%): 37%
  Population Hoechst High Intensity Objects (%): 34%
  Population Membrane Permeable-Phenotype (%): 2%
  Population Mitochondria Different-Phenotype (%): 83%
  Population Mitotic Cells (%): 25%
  Population Normal (%): 65%
  Population Pyknosed Nuclei (%): 48%
  Population Tubulin-Different-Phenotype (%): 44%
  Total Cell Count: 310
[8]
  Population Apoptotic (%): 75%
  Population Healthy Nuclei (%): 62%
  Population Mitochondria Different-Phenotype (%): 95%
  Population Mitotic Cells (%): 24%
  Population Pyknosed Nuclei (%): 22%
  Population Tubulin-Different-Phenotype (%): 76%
  Total Cell Count: 195
[9]
  Population Apoptotic (%): 23%
  Population Fragmented Nuclei (%): 16%
  Population Healthy Nuclei (%): 77%
  Population Hoechst High Intensity Objects (%): 3%
  Population Membrane Permeable-Phenotype (%): 0%
  Population Mitochondria Different-Phenotype (%): 22%
  Population Mitotic Cells (%): 76%
  Population Normal (%): 96%
  Population Pyknosed Nuclei (%): 6%
  Population Tubulin-Different-Phenotype (%): 19%
  Total Cell Count: 972
[10]
  Population Apoptotic (%): 47%
  Population Fragmented Nuclei (%): 12%
  Population Healthy Nuclei (%): 82%
  Population Hoechst High Intensity Objects (%): 5%
  Population Membrane Permeable-Phenotype (%): 1%
  Population Mitochondria Different-Phenotype (%): 23%
  Population Mitotic Cells (%): 52%
  Population Normal (%): 94%
  Population Pyknosed Nuclei (%): 5%
  Population Tubulin-Different-Phenotype (%): 14%
  Total Cell Count: 678
[11]
  Population Apoptotic (%): 53%
  Population Fragmented Nuclei (%): 27%
  Population Healthy Nuclei (%): 24%
  Population Hoechst High Intensity Objects (%): 62%
  Population Membrane Permeable-Phenotype (%): 11%
  Population Mitochondria Different-Phenotype (%): 74%
  Population Mitotic Cells (%): 46%
  Population Normal (%): 37%
  Population Pyknosed Nuclei (%): 47%
  Population Tubulin-Different-Phenotype (%): 55%
  Total Cell Count: 294
[12]
  Population Apoptotic (%): 78%
  Population Fragmented Nuclei (%): 19%
  Population Healthy Nuclei (%): 47%
  Population Hoechst High Intensity Objects (%): 47%
  Population Membrane Permeable-Phenotype (%): 1%
  Population Mitochondria Different-Phenotype (%): 75%
  Population Mitotic Cells (%): 21%
  Population Normal (%): 52%
  Population Pyknosed Nuclei (%): 33%
  Population Tubulin-Different-Phenotype (%): 52%
  Total Cell Count: 212
